Experimental data: ChEMBL document CHEMBL3779798, “Novel seleno- and thio-urea derivatives with potent in vitro activities against several cancer cell lines” (Eur J Med Chem, 2016)
The source made the active and inactive calls. No cut-off for these calls is given here.

Key:
[1] = Anticancer activity against human HCT116 cells assessed as inhibition of cell growth after 72 hrs by MTT assay; format: functional, cell-based; settings: HCT-116, 72 h
Summary of the method: (§1)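 MTT assay at 3,000 cells/well. Cells treated with DMSO or seven concentrations from 0.5 to 50 µM for 24, 48 or 72 h. MTT added 3 h before the end point; formazan dissolved in DMSO and read at 570 and 630 nm. IC50 is the concentration giving 50% growth inhibition. Media: PANC-1, BxPC3 and 1205Lu in DMEM; DU145 and A549 in RPMI 1640; HT29, HCT116 and RKO in McCoy's 5A, all with 10% FBS and pen/strep, at 37 °C and 5% CO2.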

A549 [2] = assay: Anticancer activity against human A549 cells assessed as inhibition of cell growth after 24 hrs by MTT assay; format: functional, cell-based; settings: A549, 24 h; summary of the method: as §1
HCT-116 [3] = assay: Induction of apoptosis in human HCT116 cells assessed as late apoptotic cells at 5 uM after 24 hrs by caspase3/7 reagent based flow cytometry (reference value: 2.28%); format: functional
HCT-116 [4] = assay: Induction of apoptosis in human HCT116 cells assessed as early apoptotic cells at 5 uM after 24 hrs by annexin-V staining based flow cytometry analysis (reference value: 7.84%); format: functional
HCT-116 [5] = assay: Induction of apoptosis in human HCT116 cells assessed as late apoptotic cells at 1 uM after 24 hrs by annexin-V staining based flow cytometry analysis (reference value: 1.06%); format: functional
HCT-116 [6] = assay: Induction of apoptosis in human HCT116 cells assessed as viable cells at 1 uM after 24 hrs by caspase3/7 reagent based flow cytometry (reference value: 88.4%); format: functional; settings: HCT-116, 24 h, read-out: Activity
HCT-116 [7] = assay: Induction of apoptosis in human HCT116 cells assessed as viable cells at 5 uM after 24 hrs by caspase3/7 reagent based flow cytometry (reference value: 88.4%); format: functional; settings: HCT-116, 24 h, read-out: Activity
HCT-116 [8] = assay: Induction of apoptosis in human HCT116 cells assessed as late apoptotic cells at 2.5 uM after 24 hrs by annexin-V staining based flow cytometry analysis (reference value: 1.06%); format: functional
A549 [9] = assay: Anticancer activity against human A549 cells assessed as inhibition of cell growth after 72 hrs by MTT assay; format: functional, cell-based; settings: A549, 72 h; summary of the method: as §1
HCT-116 [10] = assay: Induction of apoptosis in human HCT116 cells assessed as necrotic cells at 5 uM after 24 hrs by caspase3/7 reagent based flow cytometry (reference value: 4.14%); format: functional
HCT-116 [11] = assay: Induction of apoptosis in human HCT116 cells assessed as necrotic cells at 2.5 uM after 24 hrs by annexin-V staining based flow cytometry analysis (reference value: 0.72%); format: functional
[12] = Anticancer activity against human HCT116 cells assessed as inhibition of cell growth after 24 hrs by MTT assay; format: functional, cell-based; settings: HCT-116, 24 h; summary of the method: as §1
HCT-116 [13] = assay: Induction of apoptosis in human HCT116 cells assessed as necrotic cells at 1 uM after 24 hrs by annexin-V staining based flow cytometry analysis (reference value: 0.72%); format: functional
HCT-116 [14] = assay: Induction of apoptosis in human HCT116 cells assessed as viable cells at 2.5 uM after 24 hrs by caspase3/7 reagent based flow cytometry (reference value: 88.4%); format: functional; settings: HCT-116, 24 h, read-out: Activity
HCT-116 [15] = assay: Induction of apoptosis in human HCT116 cells assessed as early apoptotic cells at 1 uM after 24 hrs by annexin-V staining based flow cytometry analysis (reference value: 7.84%); format: functional
HCT-116 [16] = assay: Decrease in pro-caspase3 level in human HCT116 cells at 0.5 to 5 uM after 24 hrs by western blot analysis; format: functional, cell-based
Summary of the method: (§2)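 HCT116 cells (6 × 10^5/well) treated for 24 h. Whole-cell lysates made in RIPA buffer with phosphatase and protease inhibitors and PMSF, cleared at 15,000 g, resolved by SDS-PAGE and transferred to PVDF. Blots probed overnight in the cold with primary antibodies, then peroxidase-linked secondaries, and detected by ECL; β-actin antibody used.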

HCT-116 [17] = assay: Decrease in whole PARP level in human HCT116 cells at 0.5 to 5 uM after 24 hrs by western blot analysis; format: functional, cell-based; summary of the method: as §2
HCT-116 [18] = assay: Induction of apoptosis in human HCT116 cells assessed as early apoptotic cells at 2.5 uM after 24 hrs by annexin-V staining based flow cytometry analysis (reference value: 7.84%); format: functional
RKO = assay: Potency index, ratio IC50 of 5-FU to IC50 of compound for anticancer activity against human RKO cells; format: functional
Summary of the method: (§3)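 Colon lines (McCoy's 5A, 10% FBS, penicillin/streptomycin, 37 °C, 5% CO2) seeded at 3,000 cells/well and exposed 24, 48 or 72 h to DMSO or seven concentrations across 0.5–50 µM. MTT added 3 h before end; formazan dissolved in DMSO, absorbance read at 570 and 630 nm. IC50 (50% growth inhibition) from curve fitting; index is the 5-FU IC50 divided by the compound IC50.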

HCT-116 [19] = assay: Induction of apoptosis in human HCT116 cells assessed as necrotic cells at 2.5 uM after 24 hrs by caspase3/7 reagent based flow cytometry (reference value: 4.14%); format: functional
[20] = Anticancer activity against human 1205 Lu cells assessed as inhibition of cell growth after 24 hrs by MTT assay; format: functional, cell-based; summary of the method: as §1
HCT-116 [21] = assay: Reduction in Bcl2 level in human HCT116 cells after 24 hrs by western blot analysis; format: functional, cell-based
Summary of the method: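 HCT116 cells (6 × 10^5/well) treated with rising concentrations for 24 h. Lysed in RIPA with phosphatase and protease inhibitors and PMSF, cleared at 15,000 g for 10 min. Lysates resolved by SDS-PAGE, transferred to PVDF, probed overnight in the cold with primary antibodies, then peroxidase-linked secondary for 1–4 h at room temperature, detected by ECL; β-actin antibody used.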

[22] = Anticancer activity against human PANC1 cells assessed as inhibition of cell growth after 24 hrs by MTT assay; format: functional, cell-based; settings: PANC-1, 24 h; summary of the method: as §1
[23] = Induction of cell death in human HCT116 cells at 2.5 uM after 24 hrs by calcein-AM and ethidium homodimer-1 staining based flow cytometry analysis (reference value: 1.1%); format: functional, HCT-116
[24] = Anticancer activity against human DU145 cells assessed as inhibition of cell growth after 48 hrs by MTT assay; format: functional, cell-based; settings: DU-145, 48 h; summary of the method: as §1
[25] = Induction of cell death in human HCT116 cells at 5 uM after 24 hrs by calcein-AM and ethidium homodimer-1 staining based flow cytometry analysis (reference value: 1.1%); format: functional, HCT-116
HT-29 = assay: Potency index, ratio IC50 of 5-FU to IC50 of compound for anticancer activity against human HT-29 cells; format: functional; summary of the method: as §3
HCT-116 [26] = assay: Induction of apoptosis in human HCT116 cells assessed as early apoptotic cells at 2.5 uM after 24 hrs by caspase3/7 reagent based flow cytometry (reference value: 5.18%); format: functional
HCT-116 [27] = assay: Induction of apoptosis in human HCT116 cells assessed as early apoptotic cells at 5 uM after 24 hrs by caspase3/7 reagent based flow cytometry (reference value: 5.18%); format: functional
HCT-116 [28] = assay: Potency index, ratio IC50 of 5-FU to IC50 of compound for anticancer activity against human HCT116 cells; format: functional; summary of the method: as §3

## Br.Br.N=C(N)[Se]Cc1nc2ccccc2nc1C[Se]C(=N)N
[1]
  IC50: 0.7 µM
A549 [2]
  IC50: 3 µM
HCT-116 [3]
  Activity: 50.26%
HCT-116 [4]
  Activity: 39.02%
HCT-116 [5]
  Activity: 2.28%
HCT-116 [6]
  viability at 1 µM: 87%
HCT-116 [7]
  viability at 5 µM: 16.1%
HCT-116 [8]
  Activity: 11.64%
A549 [9]
  IC50: 1 µM
HCT-116 [10]
  Activity: 5.96%
HCT-116 [11]
  Activity: 0.58%
[12]
  IC50: 2.9 µM
HCT-116 [13]
  Activity: 0.2%
HCT-116 [14]
  viability at 2.5 µM: 85%
HCT-116 [15]
  Activity: 19.44%
HCT-116 [16]
  Activity: Active
HCT-116 [17]
  Activity: Active
HCT-116 [18]
  Activity: 21.6%
RKO
  Ratio IC50: >50
HCT-116 [19]
  Activity: 2.78%
[20]
  IC50: 3.3 µM
HCT-116 [21]
  Activity: Dose-dependent effect
[22]
  IC50: 6.6 µM
[23]
  Activity: 5.1%
[24]
  IC50: 2.8 µM
[25]
  Activity: 19.3%
HT-29
  Ratio IC50: >50
HCT-116 [26]
  Activity: 6.48%
HCT-116 [27]
  Activity: 27.66%
HCT-116 [28]
  Ratio IC50: >50
